Experimental data as given in ChEMBL document CHEMBL2150981, “Discovery and optimization of benzotriazine di-N-oxides targeting replicating and nonreplicating Mycobacterium tuberculosis” (J Med Chem, 2012).
Converted amounts (≈) assume the structure as drawn.

Columns and labels:
Assay type in all cases: functional
[1] = system: Mycobacterium tuberculosis; experiment: Antitubercular activity against streptomycin-resistant Mycobacterium tuberculosis ATCC 35820 after 5 days by resazurin-based microplate assay; conditions: ATCC 35820, 120 h
Summary of the method: (§1)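 Mid-log cultures grown in 7H9 with glycerol, Tween-80 and ADC. Compounds in DMSO were tested two-fold from […] against ~10^5 CFU/mL, 37°C for 5 d. Resazurin was then added for a further 2 d, and fluorescence read at ex 530/em 590 with visual confirmation. MIC was the lowest concentration inhibiting 90% of growth. Final DMSO 0.625%; two-fold variation taken as assay error.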

[2] = system: Mycobacterium tuberculosis; experiment: Antitubercular activity against isoniazid-resistant Mycobacterium tuberculosis ATCC 35822 after 5 days by resazurin-based microplate assay; conditions: ATCC 35822, 120 h; summary of the method: as §1
[3] = system: Mycobacterium tuberculosis; experiment: Antitubercular activity against kanamycin-resistant Mycobacterium tuberculosis ATCC 35827 after 5 days by resazurin-based microplate assay; conditions: ATCC 35827, 120 h; summary of the method: as §1
[4] = system: Mycobacterium tuberculosis; experiment: Antitubercular activity against ethionamide-resistant Mycobacterium tuberculosis ATCC 35830 after 5 days by resazurin-based microplate assay; conditions: ATCC 35830, 120 h; summary of the method: as §1
[5] = system: Mycobacterium tuberculosis; experiment: Antitubercular activity against ethambutol-resistant Mycobacterium tuberculosis ATCC 35837 after 5 days by resazurin-based microplate assay; conditions: ATCC 35837, 120 h; summary of the method: as §1

Row | SMILES | MIC90 [1] | MIC90 [2] | MIC90 [3] | MIC90 [4] | MIC90 [5]
1 | CCNc1n[n+]([O-])c2ccccc2[n+]1[O-] | 1.2 µg/mL (≈ 5.82 µM) | 1.2 µg/mL (≈ 5.82 µM) | 1.2 µg/mL (≈ 5.82 µM) | 1.2 µg/mL (≈ 5.82 µM) | 1.2 µg/mL (≈ 5.82 µM)
2 | CC(C)(C)Nc1n[n+]([O-])c2ccccc2[n+]1[O-] | 1.2 µg/mL (≈ 5.12 µM) | 2.5 µg/mL (≈ 10.7 µM) | 2.5 µg/mL (≈ 10.7 µM) | 1.2 µg/mL (≈ 5.12 µM) | 2.5 µg/mL (≈ 10.7 µM)
3 | CCNc1n[n+]([O-])c2cccc(C)c2[n+]1[O-] | 0.16 µg/mL (≈ 0.727 µM) | 0.62 µg/mL (≈ 2.82 µM) | 0.62 µg/mL (≈ 2.82 µM) | 0.31 µg/mL (≈ 1.41 µM) | 0.62 µg/mL (≈ 2.82 µM)
4 | CCNc1n[n+]([O-])c2cc3c(cc2[n+]1[O-])CCC3 | 0.63 µg/mL (≈ 2.56 µM) | 1.2 µg/mL (≈ 4.87 µM) | 1.2 µg/mL (≈ 4.87 µM) | 1.2 µg/mL (≈ 4.87 µM) | 1.2 µg/mL (≈ 4.87 µM)
5 | [O-][n+]1nc(NC2CCC2)[n+]([O-])c2cc3c(cc21)CCC3 | 0.31 µg/mL (≈ 1.14 µM) | 1.2 µg/mL (≈ 4.41 µM) | 1.2 µg/mL (≈ 4.41 µM) | 0.62 µg/mL (≈ 2.28 µM) | 0.62 µg/mL (≈ 2.28 µM)
6 | CCNc1n[n+]([O-])c2cc(C)c(OC)cc2[n+]1[O-] | 1.2 µg/mL (≈ 4.8 µM) | 1.2 µg/mL (≈ 4.8 µM) | 1.2 µg/mL (≈ 4.8 µM) | 1.2 µg/mL (≈ 4.8 µM) | 1.2 µg/mL (≈ 4.8 µM)
7 | [O-][n+]1nc(N2CCCC2)[n+]([O-])c2ccccc21 | 0.02 µg/mL (≈ 0.0861 µM) | 0.31 µg/mL (≈ 1.33 µM) | 0.31 µg/mL (≈ 1.33 µM) | 0.31 µg/mL (≈ 1.33 µM) | 0.31 µg/mL (≈ 1.33 µM)
8 | [O-][n+]1nc(N2CCCC2)[n+]([O-])c2cc3c(cc21)CCC3 | 0.16 µg/mL (≈ 0.588 µM) | 0.31 µg/mL (≈ 1.14 µM) | 0.63 µg/mL (≈ 2.31 µM) | 0.62 µg/mL (≈ 2.28 µM) | 0.62 µg/mL (≈ 2.28 µM)
9 | [O-][n+]1nc(N2CCCCC2)[n+]([O-])c2cc3c(cc21)CCC3 | 0.15 µg/mL (≈ 0.524 µM) | 0.15 µg/mL (≈ 0.524 µM) | 0.31 µg/mL (≈ 1.08 µM) | 0.31 µg/mL (≈ 1.08 µM) | 0.31 µg/mL (≈ 1.08 µM)
10 | CN(C)c1n[n+]([O-])c2cc3c(cc2[n+]1[O-])CCC3 | < 0.07 µg/mL | < 0.07 µg/mL | 0.31 µg/mL (≈ 1.26 µM) | 0.15 µg/mL (≈ 0.609 µM) | 0.31 µg/mL (≈ 1.26 µM)
11 | CN(Cc1ccccc1)c1n[n+]([O-])c2cc3c(cc2[n+]1[O-])CCC3 | < 0.07 µg/mL | < 0.07 µg/mL | 0.15 µg/mL (≈ 0.465 µM) | 0.07 µg/mL (≈ 0.217 µM) | 0.15 µg/mL (≈ 0.465 µM)
12 | CN(CCc1ccccc1)c1n[n+]([O-])c2cc3c(cc2[n+]1[O-])CCC3 | < 0.07 µg/mL | 0.07 µg/mL (≈ 0.208 µM) | 0.15 µg/mL (≈ 0.446 µM) | 0.15 µg/mL (≈ 0.446 µM) | 0.31 µg/mL (≈ 0.922 µM)
13 | CC1CCCCN1c1n[n+]([O-])c2cc3c(cc2[n+]1[O-])CCC3 (stereo not given) | 0.31 µg/mL (≈ 1.03 µM) | 0.31 µg/mL (≈ 1.03 µM) | 0.62 µg/mL (≈ 2.06 µM) | 0.31 µg/mL (≈ 1.03 µM) | 0.62 µg/mL (≈ 2.06 µM)
